Data reported in ChEMBL document CHEMBL4304816, “A Novel Biphenyl-based Chemotype of Retinoid X Receptor Ligands Enables Subtype and Heterodimer Preferences” (ACS Med Chem Lett, 2019).
Calls of active or inactive are those of the source. The rule behind the calls is not given here.

Legend:
Assay type in all cases: cell-based
[1] = target: T1, Retinoic acid receptor RXR-alpha (Homo sapiens) (UniProt P19793); assay: Agonist activity at Gal4-LBD fused RXRalpha (unknown origin) expressed in HEK293T cells assessed as fold activation after 14 to 16 hrs by dual-Glo luciferase assay relative to untreated control
T1 sequence (whole entry): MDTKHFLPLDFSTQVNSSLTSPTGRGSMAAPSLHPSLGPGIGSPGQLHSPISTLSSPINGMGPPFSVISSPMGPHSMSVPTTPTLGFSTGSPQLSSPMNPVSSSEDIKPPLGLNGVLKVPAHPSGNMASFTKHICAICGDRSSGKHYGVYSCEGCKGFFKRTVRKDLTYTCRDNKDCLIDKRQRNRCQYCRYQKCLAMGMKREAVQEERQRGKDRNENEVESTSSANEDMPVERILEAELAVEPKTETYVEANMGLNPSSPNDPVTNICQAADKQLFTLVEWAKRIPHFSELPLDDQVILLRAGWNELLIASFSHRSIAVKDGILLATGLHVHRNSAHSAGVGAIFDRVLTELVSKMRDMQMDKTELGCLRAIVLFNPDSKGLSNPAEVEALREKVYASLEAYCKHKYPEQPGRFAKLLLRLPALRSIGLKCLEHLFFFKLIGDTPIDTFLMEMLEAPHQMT
Outline: (§1)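 Gal4-hybrid RXRα/β/γ reporter gene assays in HEK293T cells. Fold activation is the maximal fold activation versus 0.1% DMSO.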

[2] = target: T2, Retinoic acid receptor RXR-gamma (Homo sapiens, UniProt P48443); assay: Agonist activity at Gal4-LBD fused RXRgamma (unknown origin) expressed in HEK293T cells after 14 to 16 hrs by dual-Glo luciferase assay; outline: as §1
T2 sequence (P48443 whole entry): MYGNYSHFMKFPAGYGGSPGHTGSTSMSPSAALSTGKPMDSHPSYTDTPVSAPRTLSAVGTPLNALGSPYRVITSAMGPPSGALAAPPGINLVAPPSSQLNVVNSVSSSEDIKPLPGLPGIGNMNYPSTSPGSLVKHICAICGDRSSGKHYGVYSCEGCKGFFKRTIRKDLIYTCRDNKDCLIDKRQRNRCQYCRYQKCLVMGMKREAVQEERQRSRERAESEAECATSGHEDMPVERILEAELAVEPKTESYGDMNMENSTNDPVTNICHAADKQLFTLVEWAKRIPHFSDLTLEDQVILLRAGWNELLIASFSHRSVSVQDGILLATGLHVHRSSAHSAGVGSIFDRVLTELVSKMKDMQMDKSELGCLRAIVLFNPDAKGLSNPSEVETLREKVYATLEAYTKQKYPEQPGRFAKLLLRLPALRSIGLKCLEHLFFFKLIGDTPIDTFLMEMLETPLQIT

[3] = target: T3, Retinoic acid receptor RXR-beta (Homo sapiens, UniProt P28702); assay: Agonist activity at Gal4-LBD fused RXRbeta (unknown origin) expressed in HEK293T cells after 14 to 16 hrs by dual-Glo luciferase assay; outline: as §1
T3 sequence (P28702 whole entry): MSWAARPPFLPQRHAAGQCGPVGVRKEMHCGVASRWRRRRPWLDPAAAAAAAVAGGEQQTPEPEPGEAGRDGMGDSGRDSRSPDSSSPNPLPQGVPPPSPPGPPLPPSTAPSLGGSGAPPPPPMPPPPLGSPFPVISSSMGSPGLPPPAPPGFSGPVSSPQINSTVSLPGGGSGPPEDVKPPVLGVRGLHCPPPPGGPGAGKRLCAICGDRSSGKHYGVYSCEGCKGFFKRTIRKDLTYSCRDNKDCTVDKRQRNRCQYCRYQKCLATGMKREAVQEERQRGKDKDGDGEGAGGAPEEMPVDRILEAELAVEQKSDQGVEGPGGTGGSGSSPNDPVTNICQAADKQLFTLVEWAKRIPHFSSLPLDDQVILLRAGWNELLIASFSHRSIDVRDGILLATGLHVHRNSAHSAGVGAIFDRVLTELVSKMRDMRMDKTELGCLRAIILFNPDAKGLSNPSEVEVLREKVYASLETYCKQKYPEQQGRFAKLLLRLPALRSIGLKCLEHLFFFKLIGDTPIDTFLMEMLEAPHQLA

[4] = target: T4, Retinoic acid receptor RXR-beta (Homo sapiens) (UniProt P28702); assay: Agonist activity at Gal4-LBD fused RXRbeta (unknown origin) expressed in HEK293T cells assessed as fold activation after 14 to 16 hrs by dual-Glo luciferase assay relative to untreated control; outline: as §1
T4 sequence (whole entry): T3 sequence (P28702 whole entry)

[5] = target: T5, Retinoic acid receptor RXR-alpha (Homo sapiens, UniProt P19793); assay: Agonist activity at Gal4-LBD fused RXRalpha (unknown origin) expressed in HEK293T cells after 14 to 16 hrs by dual-Glo luciferase assay; outline: as §1
T5 sequence (P19793 whole entry): T1 sequence (whole entry)

[6] = target: T6, Retinoic acid receptor RXR-gamma (Homo sapiens) (UniProt P48443); assay: Agonist activity at Gal4-LBD fused RXRgamma (unknown origin) expressed in HEK293T cells assessed as fold activation after 14 to 16 hrs by dual-Glo luciferase assay relative to untreated control; outline: as §1
T6 sequence (whole entry): T2 sequence (P48443 whole entry)

[7] = target: T4, Retinoic acid receptor RXR-beta (Homo sapiens); assay: Agonist activity at Gal4-LBD fused RXRbeta (unknown origin) expressed in HEK293T cells assessed as fold activation at 20 uM after 14 to 16 hrs by dual-Glo luciferase assay relative to untreated control; outline: as §1
[8] = target: T6, Retinoic acid receptor RXR-gamma (Homo sapiens); assay: Agonist activity at Gal4-LBD fused RXRgamma (unknown origin) expressed in HEK293T cells assessed as fold activation at 20 uM after 14 to 16 hrs by dual-Glo luciferase assay relative to untreated control; outline: as §1
[9] = target: T1, Retinoic acid receptor RXR-alpha (Homo sapiens); assay: Agonist activity at Gal4-LBD fused RXRalpha (unknown origin) expressed in HEK293T cells assessed as fold activation at 20 uM after 14 to 16 hrs by dual-Glo luciferase assay relative to untreated control; outline: as §1
[10] = target: T1, Retinoic acid receptor RXR-alpha (Homo sapiens); assay: Agonist activity at Gal4-LBD fused RXRalpha (unknown origin) expressed in HEK293T cells at 30 uM after 14 to 16 hrs by dual-Glo luciferase assay
[11] = target: T4, Retinoic acid receptor RXR-beta (Homo sapiens); assay: Agonist activity at Gal4-LBD fused RXRbeta (unknown origin) expressed in HEK293T cells at 30 uM after 14 to 16 hrs by dual-Glo luciferase assay
[12] = target: T6, Retinoic acid receptor RXR-gamma (Homo sapiens); assay: Agonist activity at Gal4-LBD fused RXRgamma (unknown origin) expressed in HEK293T cells at 30 uM after 14 to 16 hrs by dual-Glo luciferase assay
[13] = target: T6, Retinoic acid receptor RXR-gamma (Homo sapiens); assay: Agonist activity at Gal4-LBD fused RXRgamma (unknown origin) expressed in HEK293T cells at 10 uM after 14 to 16 hrs by dual-Glo luciferase assay
[14] = target: T4, Retinoic acid receptor RXR-beta (Homo sapiens); assay: Agonist activity at Gal4-LBD fused RXRbeta (unknown origin) expressed in HEK293T cells at 10 uM after 14 to 16 hrs by dual-Glo luciferase assay
[15] = target: T1, Retinoic acid receptor RXR-alpha (Homo sapiens); assay: Agonist activity at Gal4-LBD fused RXRalpha (unknown origin) expressed in HEK293T cells at 10 uM after 14 to 16 hrs by dual-Glo luciferase assay
[16] = target: T6, Retinoic acid receptor RXR-gamma (Homo sapiens); assay: Agonist activity at Gal4-LBD fused RXRgamma (unknown origin) expressed in HEK293T cells at 20 uM after 14 to 16 hrs by dual-Glo luciferase assay
[17] = Agonist activity at full-length human RXR/LXR expressed in HEK293T cells at 20 uM after 14 to 16 hrs in presence of 1 uM T0901317 by dual-glo luciferase reporter gene assay relative to T0901317; conditions: HEK-293T, read-out: Activity
Outline: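 Synergy format: the test compound was co-applied with the partner-receptor reference agonist at 1 μM, either T0901317 (RXR:LXR) or rosiglitazone (RXR:PPARγ). Relative synergistic activation was derived from three independent experiments, each in duplicate; mean reported.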

Homo sapiens [18] = organism: Homo sapiens; assay: Agonist activity at full-length human PPARgamma/RXR expressed in HEK293T cells at 20 uM after 14 to 16 hrs by dual-glo luciferase reporter gene assay relative to untreated control
Outline: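 RXR:PPARγ heterodimer reporter assay in HEK293T cells with test compound alone. Mean relative activation is taken versus 0.1% DMSO, from three independent experiments each run in duplicate.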

[19] = Agonist activity at full-length human RXR/LXR expressed in HEK293T cells at 20 uM after 14 to 16 hrs by dual-glo luciferase reporter gene assay relative to untreated control; conditions: HEK-293T, read-out: Activity
Outline: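 RXR:LXR or RXR:PPARγ heterodimer reporter assay with test compound alone. Activation expressed relative to 0.1% DMSO vehicle. Three independent experiments, each in duplicate; mean reported.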

Homo sapiens [20] = organism: Homo sapiens; assay: Agonist activity at full-length human PPARgamma/RXR expressed in HEK293T cells at 20 uM after 14 to 16 hrs in presence of 1 uM rosiglitazone by dual-glo luciferase reporter gene assay relative to rosiglitazone
Outline: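 RXR:PPARγ heterodimer reporter assay run with reference PPARγ agonist rosiglitazone (1 μM) co-applied. Read-out is mean relative synergistic activation, from three independent experiments each run in duplicate.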

| Compound | fold change (FC) [1] | EC50 [3] [µM] | fold change (FC) [4] | EC50 [5] [µM] | Activity [12] | other results |
| --- | --- | --- | --- | --- | --- | --- |
| CC(C)c1cccc(-c2ccc(C(=O)O)cc2)c1 | 28 | 16.2 | 65 | 14.3 | – | EC50 [2]: 11.6 µM; fold change (FC) [6]: 2.7 |
| O=C(O)c1ccc(-c2cc(Cl)cc(Cl)c2)cc1 | 38 | 13 | 68 | 9.3 | – | EC50 [2]: > 30 µM; fold change (FC) [7]: 60; fold change (FC) [8]: 3; fold change (FC) [9]: 33 |
| O=C(O)c1ccc(-c2ccccc2)cc1 | – | – | – | – | inactive | Activity [10]: inactive; Activity [11]: inactive |
| Cc1cc(C(=O)O)ccc1-c1cc(C(C)(C)C)cc(C(C)(C)C)c1 | – | – | – | – | – | Activity [13]: inactive; Activity [14]: inactive; Activity [15]: inactive |
| CC(C)(C)c1cccc(-c2ccc(C(=O)O)cc2)c1 | 19 | 12.8 | 35 | 18 | – | Activity [16]: inactive |
| Cc1cc(-c2cc(C(C)(C)C)cc(C(C)(C)C)c2)ccc1CC(=O)O | 3.5 | 7 | 28 | 3.5 | – | Activity [13]: inactive |
| COc1cc(OC)cc(-c2ccc(C(=O)O)cc2)c1 | 4.8 | – | – | 25.4 | inactive | Activity [11]: inactive |
| Cc1cc(-c2cc(C(F)(F)F)cc(C(F)(F)F)c2)ccc1C(=O)O | – | 8.9 | – | 9.1 | inactive | activity at 20 µM [17]: 71%; Activity (Homo sapiens [18]): 84%; activity at 20 µM [19]: 71%; Activity (Homo sapiens [20]): 46% |
| CCOc1cccc(-c2ccc(C(=O)O)cc2)c1 | 11 | 30 | 11 | 22.5 | inactive | – |
